HIF activator = HIF pathway transcriptional activation; U2OS HRE-luciferase reporter, luminescence; normalized: DMSO 0%, desferrioxamine 100%; activation, % at 7.5 µM (by protocol); 0.32% of 300,000 active; AID 1910;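 active = mean activation of at least 10% of the iron chelator positive control signal, with at least half of replicates also reaching 10%; inconclusive = mean and replicate majority disagree about reaching 10%; inactive = mean and most replicates under 10%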
AI-2 QS mod = Vibrio harveyi AI-2 quorum sensing modulation. activity change, % at 7.5 µM. Vibrio harveyi JMH597 AI-2 luminescence/OD600 ratio, 9 h; stronger effect = lower value; strain lacks LuxN and CqsS sensors; 0 = neutral-control median. AID 2094. 0.4% of 300,000 active; in the data active = activity change below about -75%, passing the limit was not always enough; inconclusive = no clear call, values can overlap the other calls;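 note: luminescence divided by OD600 gain over 9 h not by final OD600 alone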
CendR NRP1 mod = modulators of CendR peptide binding to human neuropilin-1; FAM-RPARPAR peptide binding to NRP-1, fluorescence polarization; inhibition, % at 25 µM; 0.85% of 360,000 active;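 active = inhibition or corrected inhibition above about 18%, plus a signal ratio from 0.5 to 1.5, limit read from the data, passing the limit was not always enough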
Target sequence (O14786 whole entry, looked up): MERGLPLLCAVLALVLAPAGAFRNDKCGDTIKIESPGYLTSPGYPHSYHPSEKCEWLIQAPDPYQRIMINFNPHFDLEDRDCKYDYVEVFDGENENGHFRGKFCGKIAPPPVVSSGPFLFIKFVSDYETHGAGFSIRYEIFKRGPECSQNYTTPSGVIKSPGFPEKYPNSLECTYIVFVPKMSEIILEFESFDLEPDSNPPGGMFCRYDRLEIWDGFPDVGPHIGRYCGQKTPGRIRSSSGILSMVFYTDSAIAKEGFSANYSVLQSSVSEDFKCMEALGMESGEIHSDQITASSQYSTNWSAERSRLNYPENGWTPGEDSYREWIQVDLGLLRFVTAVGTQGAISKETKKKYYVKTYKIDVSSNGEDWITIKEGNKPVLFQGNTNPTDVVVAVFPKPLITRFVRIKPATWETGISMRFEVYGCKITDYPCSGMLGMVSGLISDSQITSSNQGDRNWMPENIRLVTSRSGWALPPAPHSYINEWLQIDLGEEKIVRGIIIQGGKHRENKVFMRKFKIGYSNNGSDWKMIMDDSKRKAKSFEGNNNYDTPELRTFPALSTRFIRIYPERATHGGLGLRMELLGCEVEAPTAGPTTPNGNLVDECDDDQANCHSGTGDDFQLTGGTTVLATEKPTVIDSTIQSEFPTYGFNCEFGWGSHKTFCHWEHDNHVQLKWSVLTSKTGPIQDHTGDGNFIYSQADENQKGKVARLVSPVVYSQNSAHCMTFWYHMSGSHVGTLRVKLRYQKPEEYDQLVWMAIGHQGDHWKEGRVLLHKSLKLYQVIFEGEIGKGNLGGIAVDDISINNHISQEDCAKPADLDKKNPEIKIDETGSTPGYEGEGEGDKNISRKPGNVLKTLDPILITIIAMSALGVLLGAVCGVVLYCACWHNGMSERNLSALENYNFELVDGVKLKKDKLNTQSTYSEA
V-ATPase pHluor = regulators of yeast V-ATPase proton transport. S. cerevisiae, pHLuorin cytosolic pH fluorescence. 0.37% of 350,000 active. response, % at 10 µM; in the data active = response mostly above about 7.3%, no sharp cut-off; inactive = mostly below about 5.4%; note: actives read high
T cruzi repl = T. cruzi replication inhibition; T. cruzi beta-gal in NIH3T3, luminescence, 90 h; inhibition, % (no concentration beside the values); 1.4% of 300,000 active;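 active = mean inhibition across valid replicates above about 55%, limit read from the data; inconclusive = mean below that limit but half or more replicates reach it; inactive = mean below it, under half of replicates reach it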;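 note: signal also drops with host cell toxicity which is not excluded here; higher percent means less beta-gal luminescence so fewer parasites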
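compound dosing = single 50 nL compound addition per well in DMSO | material = NIH/3T3 host cells with β-galactosidase reporter T. cruzi | input = 5,000 host fibroblasts per well | timing = ≥90 h infection period, 3 h prior cell attachment | read-out basis = percent inhibition of parasite-derived β-gal signal | detection = GalScreen β-gal luminescence, detergent lysis, 60 min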
Yeast superoxide = lowers age-related superoxide in aged yeast cells; S. cerevisiae aged cells, superoxide DHE fluorescence; stronger effect = lower value; superoxide response (% of plate mean), % at 10 µM; 0.18% of 330,000 active; AID 2690;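 active = superoxide response under a set limit, about three screen SD below normal, cut at about 65% in these data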;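 note: yeast aged for seven days with compound at 30 °C before DHE staining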
Large screens that a line does not name were inactive. This is a sample that favours compounds with a hit; in the whole collection about 3% have one here.

CCS(=O)(=O)N1CCN(c2ccc(C(=O)NC3C4CC5CC(C4)CC3C5)cc2[N+](=O)[O-])CC1 (centres undefined)	T cruzi repl 68.2
C=C(C)C1CC=C(C)/C(=N/NC(=O)c2ccc(NC(=O)CC)cc2)C1 (centres undefined)	none
Cc1cccc(N2CCN(Cc3ccc([N+](=O)[O-])o3)CC2)c1C	T cruzi repl 58
CCN(CC)CCn1c2c(c(SCC(=O)Nc3nc4ccc(C)cc4s3)nc1=O)CCC2	none
Cc1ccc(S(=O)(=O)Nc2nc(-c3ccc(F)cc3)cs2)cc1	AI-2 QS mod -91.9, T cruzi repl inconclusive
Cc1cc(C)c2nc(NC(=O)c3ccc([N+](=O)[O-])o3)sc2c1	none
COc1ccc(S(=O)(=O)N2N=C(c3cccc(NS(C)(=O)=O)c3)CC2c2ccco2)cc1 (centres undefined)	none
CNS(=O)(=O)c1cccc(C(=O)OC2CCOC2=O)c1 (centres undefined)	none
COc1ccc(-n2nnnc2/C(=C/N(C)C)C(=O)c2ccccc2)cc1	none
O=C(CSc1nc(-c2ccc(F)cc2)cc(C(F)(F)F)n1)NCCN1CCOCC1	none
C[C@H](CO)N1C[C@H](C)[C@@H](CN(C)S(=O)(=O)c2ccccc2)OCc2cnnn2CCCC1=O	none (no result: HIF activator, AI-2 QS mod, T cruzi repl, Yeast superoxide)
O=C(CC(C(=O)O)c1ccccc1)Nc1ccccc1 (centres undefined)	none
COC(=O)Cc1[nH]nc2c1C1(CCSCC1)C(C#N)=C(N)O2	none
CCOc1ccc(C(=O)NCc2cccnc2)cc1[N+](=O)[O-]	CendR NRP1 mod 22.0
Cc1nc2c(=O)oc3ccccc3c2n1-c1ccccc1	none
COc1ccc(/C=C/c2nc3ccccc3n2Cc2ccccc2OC)cc1	T cruzi repl 56
CC(=O)Nc1ccc(NC(=O)C2CC(=O)N=C(N)S2)cc1 (centres undefined)	CendR NRP1 mod 32
O=C(Oc1ccccc1)c1cc2ccccc2oc1=O	none (no result: HIF activator, T cruzi repl)
Oc1ccc(CNc2ccc(F)cc2)c2cccnc12	T cruzi repl 55
O=C(Nc1ccc(N2CCN(C(=O)c3ccc(Cl)cc3)CC2)cc1)c1ccc(Br)o1	T cruzi repl 69.9
Cc1cc(N2CCN(C)CC2)ccc1NC(=O)c1c2c(nc3ccccc13)CCN(Cc1ccccc1)C2	T cruzi repl 58
Cc1ccc(/C(N)=N/OC(=O)Cc2cccs2)cc1	none
CCOC(=O)c1cc(-c2ccccc2)sc1NC(=O)C(C)C	none
CCOC(=O)C1=C(CSc2nccn2C)NC(=O)NC1c1cc(C)ccc1C (centres undefined)	CendR NRP1 mod 25.8
COCCOc1ccc(C(F)(F)F)cc1NC(=O)c1ccccc1	none
COc1cc(NC(=O)CN2CCN(S(=O)(=O)/C=C/c3ccccc3)CC2)cc(OC)c1OC	none (no result: HIF activator, AI-2 QS mod, T cruzi repl)
COc1ccc(NC(=O)c2ccc([N+](=O)[O-])o2)cc1	none
CN(Cc1ccccc1)C1=CC(=[N+]2CCCC2)CC(C)(C)C1	T cruzi repl 64
Cc1ccc(CCN2CC(C(=O)NCCCN(C)Cc3ccccc3)CC2=O)cc1 (centres undefined)	T cruzi repl 62.8
Cn1c(CN2CCN(CCO)CC2)c(C#N)c2ccccc21	none
CC(=O)Nc1ccc(NC(=O)Nc2cccc(C)c2C)cc1	none
O=C(COc1ccccc1)N1CCN(S(=O)(=O)Cc2ccccc2)CC1	none
CC(C)CCc1noc(CN(C)CC2CCN(Cc3ccccc3)CC2)n1	T cruzi repl 55
CCOC(=O)c1c(-c2cccs2)csc1NC(=O)c1ccncc1	T cruzi repl 55
Cc1cc(OC(=O)c2ccccc2[N+](=O)[O-])c([N+](=O)[O-])c(=O)[nH]1	none
COCCN(C(=O)CNC(=O)c1cccs1)C(C(=O)NC1CCCCC1)c1ccco1 (centres undefined)	none (no result: HIF activator, AI-2 QS mod, T cruzi repl)
O=[N+]([O-])c1ccc(O)c2ncccc12	AI-2 QS mod inconclusive, T cruzi repl 74
CCN(CC)c1ccc2cc(NC(=O)CCC(=O)O)c(=O)oc2c1	CendR NRP1 mod 50.0
Cc1cnccc1CN(C)C(=O)CC1C(=O)NCCN1CC1CCCCC1 (centres undefined)	none
Cc1ccc([N+](=O)[O-])cc1NC(=O)c1ccc(CSc2ccccc2)cc1	none
O=C(c1ccccc1)c1ccc(Cn2cc(CCCO)nn2)cc1	none
CN1CCN(Cc2cc(COCc3ccccc3)c3cccnc3c2O)CC1	HIF activator 221, T cruzi repl 77
Cc1cc(NC(=O)Nc2cc(Cl)ccc2C)no1	CendR NRP1 mod 19.5
CC#CCN(Cc1ccco1)C(=O)C1CCC(=O)N(Cc2ccccc2F)C1 (centres undefined)	CendR NRP1 mod 23
COc1cccc(-c2cnc(C(O)c3ccc(F)cc3C)[nH]2)c1 (centres undefined)	none (no result: HIF activator, AI-2 QS mod, V-ATPase pHluor, T cruzi repl, Yeast superoxide)
COc1ccc(NC(=S)Nc2ccc(S(=O)(=O)N3CCCCC3)cc2)cc1	none (no result: HIF activator, AI-2 QS mod, T cruzi repl, Yeast superoxide)
CS(=O)(=O)N(CC(O)CON=C1c2ccccc2-c2ccccc21)c1ccc(F)cc1 (centres undefined)	none (no result: HIF activator)
O=C(NCc1ccccc1)C1CC(=O)N(C2CCCCCC2)C1 (centres undefined)	none
O=C1c2ccccc2C(=O)c2[nH]cnc21	CendR NRP1 mod 18
COc1ccc(-c2cnc(N)nc2-c2ccc(OCc3ccccc3)cc2O)cc1	T cruzi repl 58
CCCC(=O)NC(c1ccccc1Cl)c1ccc2cccnc2c1O (centres undefined)	HIF activator 71 (no result: AI-2 QS mod)
Cc1cc(C)cc(N2C(=O)CC(n3nc(C)cc3C)C2=O)c1 (centres undefined)	none
O=C(c1ccc(Br)cc1)c1cn[nH]c1-c1ccccc1O	AI-2 QS mod -80.8
CCn1nc([N+](=O)[O-])c(C(C#N)c2nc3cc(C(F)(F)F)ccc3s2)c(Cl)c1=O (centres undefined)	CendR NRP1 mod 26
FC(F)(F)c1cnc(N2CCN(C(=S)NCc3ccccc3)CC2)c(Cl)c1	HIF activator 45
CCC(c1nnnn1C1CCCCC1)N(Cc1ccco1)Cc1cc2ccc(OC)cc2[nH]c1=O (centres undefined)	CendR NRP1 mod 29 (no result: HIF activator, AI-2 QS mod, T cruzi repl, Yeast superoxide)
Cc1nn(CC(O)c2ccccc2)c(C)c1Br (centres undefined)	none
CCN(CC)CCOCCOc1cc(C)c(Cl)c(C)c1	T cruzi repl 64
COc1ccc(S(=O)(=O)N2CCN(C(=O)CN3C(=O)NC4(CCCC4)C3=O)CC2)cc1	none
O=[N+]([O-])c1ccc(CN2CCN(c3ccc(F)cc3)CC2)o1	none
CCOc1nc(SCCOc2ccc(C)cc2)nc(N(C)C)n1	none (no result: HIF activator, AI-2 QS mod, T cruzi repl)
CCOC(=O)C1=C(O)C(=O)N(c2ccccc2)C1c1cccc([N+](=O)[O-])c1 (centres undefined)	CendR NRP1 mod 26
Cc1ccccc1-c1nc2cc(N)ccc2o1	none

Screening results: PubChem, several laboratories
